Results as given in paper PMC7647946 (Drug delivery and translational research, 2021).

Legend:
[1] = Pharmacokinetics of PD98059 following IV injection; assay type: in vivo, rat
Procedure, shortened: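 Male Sprague-Dawley rats, urethane-anaesthetised, received slow femoral-vein infusion of test compound (0.5 mg/ml, 2 ml, 10% Tween 80/DPBS). Blood drawn at 5, 15, 30, 60, 180 and 360 min into K2-EDTA, plasma stored at −80° C. 100 μl plasma spiked with 7-hydroxyflavone, acetonitrile-precipitated, dried and reconstituted. HPLC against naïve-plasma standards; n=3 (n=1 at 6 h). PK Solver 1-/2-compartment fits; non-compartmental AUC0-t.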

Organ = assay type: in vivo, rat; conditions: healthy rats
Procedure, shortened: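 Male Sprague-Dawley rats (6–8 weeks, 275–300 g), urethane-anaesthetised, with a femoral-vein cannula. Test compound at 0.5 mg/ml in 10% Tween 80/sterile 1X DPBS, 2 ml infused slowly. Brain taken at 1 and 3 h (n=3 per time), rinsed, held at −80° C. 200–400 mg homogenised in DPBS with 7-hydroxyflavone internal standard. Cold-acetonitrile precipitation, N2 drying, mobile-phase reconstitution. HPLC-diode array against naïve-tissue standards; mean ± SD.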

[2] = Solubility of PD98059 in the release medium; assay type: physicochemical; conditions: 0.4% v/v Tween 80 in 1X DPBS, 37° C
[3] = test system: pERK1/2 expression in PVN; conditions: 1-hour ICV infusion, rats with heart failure; ref [23]; cited from earlier work
rats with heart failure = conditions: cited from earlier work
[4] = 1-compartment model, IV 1 mg, healthy rats
[5] = 2-compartment model, IV 1 mg, healthy rats
[6] = non-compartmental analysis, IV 1 mg, healthy rats
[7] = 1-hour ICV infusion, rats with heart failure, ref [23]

AUC0-inf [1, 4]: 76774.83 ng·min/mL
AUC0-t [1, 4]: 76774.82 ng·min/mL
AUMC [1, 4]: 1716754 ng.min^2/ml
C0 [1, 4]: 3433.44 ng/mL
CI [1, 4]: 13.03 mL/min
K [1, 4]: 0.045 min⁻¹
MRT [1, 4]: 0.3727 h
T1/2 [1, 4]: 0.258 h
V [1, 4]: 291.25 mL
Vss [1, 4]: 291.25 mL
A [1, 5]: 3236.5 ng/mL
AUC0-inf [1, 5]: 135064 ng·min/mL
AUC0-t [1, 5]: 131605.22 ng·min/mL
AUMC [1, 5]: 11287504.55 ng.min^2/ml
B [1, 5]: 980.76 ng/mL
C0 [1, 5]: 4217.23 ng/mL
CI [1, 5]: 7.4 mL/min
K10 [1, 5]: 0.031 min⁻¹
K12 [1, 5]: 0.05 min⁻¹
K21 [1, 5]: 0.031 min⁻¹
MRT [1, 5]: 1.393 h
V [1, 5]: 237.12 mL
Vss [1, 5]: 618.76 mL
α [1, 5]: 0.104 min
β [1, 5]: 0.0094 min
AUC0-t ([1]; IV 1 mg PD98059 in solution, NCA): 142720 ng·min/mL
K (elimination rate constant) ([1]; non-compartmental analysis, IV 1 mg PD98059 in 10% Tween 80, healthy rats, plasma): 0.0074 min⁻¹
AUC0-inf [1, 6]: 152980.9 ng·min/mL
AUC0-t [1, 6]: 142723.37 ng·min/mL
AUMC0-inf [1, 6]: 14922241.77 ng.min^2/ml
C0 (plasma concentration at 0 time) [1, 6]: 3863.5 ng/mL
CI (clearance) [1, 6]: 6.54 mL/min
MRT0-inf [1, 6]: 1.626 h
V (volume of distribution) [1, 6]: 885.82 mL
Vss (steady state volume of distribution) [1, 6]: 637.62 mL
T1/2 (plasma half-life) ([1]; non-compartmental analysis, IV 1 mg, healthy rats, plasma): 1.566 h
brain PD98059 level (Organ; 1 hour after IV 1 mg): approximately 410 ng/g
brain PD98059 level (Organ; 3 hours after IV 1 mg): ~76 ng/g
solubility in release medium [2]: approximately 113 μg/ml
Compound: COc1cccc(-c2cc(=O)c3ccccc3o2)c1N [PD98059]
pERK1/2 expression in PVN [3]: decreased
neuronal excitation in PVN (rats with heart failure; [7]): decreased
renal sympathetic nerve activity (rats with heart failure; [7]): decreased
plasma norepinephrine (index of overall sympathetic nerve activity) (rats with heart failure; chronic (4 week) ICV infusions, heart failure rats, ref [19]): reduced
